Hit rate of the full screen: of about 330,000 compounds, about 1,100 (0.33%) were called active.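 Rule for the calls: active = mean inhibition over replicate wells above about 20% (limit read from the data); inactive = the rest.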 The sample as a whole holds a higher share of actives than the screen did.

In general, inhibition refers to the drop in the measured response relative to a control, in per cent.

This experiment deals with Ubiquitin carboxyl-terminal hydrolase isozyme L5 (Homo sapiens) (UniProt Q9Y5K5). As to the kind of experiment: proteasome-bound UCH37 DUB activity blockers – biochemical, Ub-AMC cleavage, fluorescence, primary screen (AID 588478).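 Note: 0% = compound-free wells with enzyme and 100% = wells lacking proteasome.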 The conditions noted are these: purified proteasome/UCH37, Ub-AMC cleavage fluorescence; active compounds read high; concentration not given here. The method in brief: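 System: Proteasome-associated human UCH37 deubiquitinase; Input: 0.15 nM proteasome in added enzyme buffer; Also added: Ub-AMC substrate from 1 µM stock; Incubation: 30 min compound-proteasome preincubation then 25 min substrate reaction, room temperature; Detection: fluorescence, ex 355 nm, em 460 nm; Read-out: % inhibition of Ub-AMC cleavage fluorescence; Benchmarks: no-proteasome and no-compound wells.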
Chain of Ubiquitin carboxyl-terminal hydrolase isozyme L5 (Homo sapiens) (Q9Y5K5 whole entry, looked up): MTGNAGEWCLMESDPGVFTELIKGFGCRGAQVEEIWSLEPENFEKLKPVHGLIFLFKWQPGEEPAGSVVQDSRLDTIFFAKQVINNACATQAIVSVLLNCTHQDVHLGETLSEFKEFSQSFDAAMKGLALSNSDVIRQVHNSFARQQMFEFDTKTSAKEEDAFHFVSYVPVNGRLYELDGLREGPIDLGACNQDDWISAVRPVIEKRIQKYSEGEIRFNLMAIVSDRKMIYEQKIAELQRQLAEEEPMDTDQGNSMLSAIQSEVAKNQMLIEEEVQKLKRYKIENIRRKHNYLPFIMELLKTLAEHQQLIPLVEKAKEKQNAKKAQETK
`COc1ccc(N2C(=O)/C(=C/c3ccco3)C(=O)NC2=S)cc1`: the inhibition was 31.7% (active).
For `COc1cccc(N2C(=O)NC(=O)/C(=C\c3ccc([N+](=O)[O-])s3)C2=O)c1` the value was 11.5% (inactive); for `C#C[C@]1(O)CCC2C3CCC4=CC(=NOCC(=O)NC(C)C(=O)NC(CCSC)C(=O)O)CC[C@]4(C)C3CC[C@@]21C` (stereo not given in full), -1.31% (inactive).
On to `COc1ccc(C=NN=C(N)N[N+](=O)[O-])c(OC)c1`, for which the inhibition is 18.6% (inactive).
The result for `CC1=CC(=Cc2sc3ccccc3[n+]2C)C=C(C)O1` reads 20.3% (active); that for `CNC(=O)Nc1ccc(C(=O)NN=CC23CC[C@@H](O)CC2(O)CC[C@@H]2[C@@H]3CCC3(C)C(C4=CC(=O)OC4)CCC23O)cc1` (stereo not given in full), 3.8% (inactive).
The result for `Cc1ccccc1/C=C\c1nc(O)c([N+](=O)[O-])c(=O)[nH]1` reads 11.3% (inactive); that for `O=C1NC(=O)N(c2ccccc2)C(=O)/C1=C/c1ccc([N+](=O)[O-])s1`, 5.15% (inactive).
The result for `CCCCCCCCCCCCn1ccc(=N)cc1` reads 29.5% (active); that for `CN1CCN(N=Cc2c[nH]c3ccccc23)CC1`, 3.94% (inactive); that for `Nc1nonc1C(=O)NN=Cc1ccc([N+](=O)[O-])o1`, 13.2% (inactive).
For the compound `COc1cccc(C(=O)N2C[C@H]3C[C@@H](C2)c2cccc(=O)n2C3)c1`, the inhibition was 2.34% (inactive).
Take `COc1cc(C(=O)NC2CCN(Cc3ccccc3)CC2)cc(Cl)c1OC(C)C`: the inhibition was 4.45% (inactive).
The result for `CCC(C)n1c(O)c(/C=N/Nc2nc3c(c(=O)n(C)c(=O)n3C)n2C)c(=O)[nH]c1=S` (stereo not given) reads 21.4% (active); that for `C=CCN1CC[C@]23c4c5ccc(O)c4O[C@H]2C(=NNC(=O)c2ccccc2)CC[C@@]3(O)[C@H]1C5`, 4.43% (inactive); that for `Oc1ccc(C=NNP(=S)(c2ccccc2)c2ccccc2)cc1O`, 2.56% (inactive).
With `O=C(CN1CCN(S(=O)(=O)c2cccc(Cl)c2)CC1)N1CCCCC1`, the inhibition is 5.51% (inactive).
Consider `CC12CCC3C(CCC4CC(=NO)CCC43C)C1CCC2O` (stereo not given), for which the inhibition was 2.36% (inactive).
Regarding `Brc1ccc2[nH]cc(C=NN3CCCCC3)c2c1`, the inhibition was 1.15% (inactive).
The result for `COC(=O)[C@H](Cc1ccccc1)NC(=O)Nc1ccc(S(N)(=O)=O)cc1` reads 2.98% (inactive).

For the origin of these results see PubChem BioAssay AID588478 (ICCB-Longwood Screening Facility, Harvard Medical School, 2011).
